Data on 16 compounds can be found in ChEMBL document CHEMBL1135550, “Highly potent geminal bisphosphonates. From pamidronate disodium (Aredia) to zoledronic acid (Zometa)” (J Med Chem, 2002).

The IC50 is the midpoint of a concentration-inhibition curve. For orientation: ED50 means the dose at which the effect has come halfway, by size or by number of responders.

SMILES strings stand for the structures.

Data set [1] is filed under the species Mus musculus. The experiment in a line: Inhibition of bone mineralization in the calvaria assay of mouse. The data set is classed as functional.
Data set [2] is described as follows: Ratio of calvaria mineralization to calvaria bone resorption. The data set is classed as functional.
The species named for data set [3] is Mus musculus. As to the kind of experiment: Inhibition of bone resorption in the calvaria assay of mouse. In kind it is functional.
Data set [4] in a line: Therapeutic ratio comparing nephrotoxic potential versus bone antiresorptive potency (reciprocal of ED50 (TPTX assay) / the total urinary malate dehydrogenase excretion). The data set is classed as ADME, tissue-based, Urine. Put shortly:
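Rats received repeated sc injections, with saline-injected controls. Malate dehydrogenase was totalled in units over eight 24-h urine collections from the start of dosing. The ratio is the reciprocal of the TPTX hypercalcemia ED50 (mg/kg) divided by total urinary MDH units.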

Data set [5] relates to Rattus norvegicus. The experiment in a line: Effective dose after subcutaneous administration to TPTX rats for 50% reduction of hypercalcemia. The note with it: sc. The data set is classed as functional. Put shortly: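 Young male rats (130-150 g) were thyroparathyroidectomized and allowed 4 days to recover, then fasting serum was sampled. Animals with serum Ca above 1.88 mM were discarded, and the rest were randomized into groups of 5. On days 5-8, 1,25(OH)2D3 (125 pmol/kg sc) was given with graded sc doses of bisphosphonate, and total serum calcium was measured. ED50 is the sc dose halving the hypercalcemia.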

The nature of data set [6]: Therapeutic ratio comparing nephrotoxic potential versus bone antiresorptive potency ( reciprocal of ED50 (TPTX assay) / the total urinary malate dehydrogenase excretion). In kind it is ADME. The note with it: urine; read-out: Therapeutic ratio. The essentials:
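Ratio = (1/TPTX ED50 in mg/kg) ÷ total urinary malate dehydrogenase units, pooled from eight 24-h urine collections after starting repeated sc dosing. ED50 model: young male rats (130-150 g), thyroparathyroidectomized, 4-day recovery; rats with fasting serum Ca above 1.88 mM excluded; groups of 5. Days 5-8: 1,25(OH)2D3 125 pmol/kg sc plus graded sc bisphosphonate. ED50 = dose halving the hypercalcemia (total serum calcium).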

Data set [7] is filed under the species Rattus norvegicus. The experiment in a line: Effective dose for increased cancellous bone hydroxy proline in young interact rats after a treatment period of 10 days. The note with it: 240 h. The data set is classed as functional.
Data set [8] is filed under the species Rattus norvegicus. As to the kind of experiment: Effective dose for increased mucosal permeability of perfused ileal loop in rats after a treatment period of 2 hr in intestinal tolerability model. In kind it is functional.
The species named for data set [9] is Rattus norvegicus. As to the kind of experiment: Effective dose for increased serum urea level rats after a treatment period of 1 hr in renal tolerability model. In kind it is functional.
Data set [10] is filed under the species Rattus norvegicus. As to the kind of experiment: Effective dose for increased radiographic bone density in young interact rats after a treatment period of 10 days. In kind it is functional. The note with it: 240 h.
For data set [11], the species on record is Rattus norvegicus. As to the kind of experiment: Effective dose for increased cancellous bone area in young interact rats after a treatment period of 10 days. In kind it is functional. The note with it: 240 h.
The species named for data set [12] is Rattus norvegicus. The experiment in a line: Effective dose for increased cancellous bone calcium in young interact rats after a treatment period of 10 days. The data set is classed as functional. The note with it: 240 h.
The species entered for data set [13] is Rattus norvegicus. The experiment in a line: Effective dose for increased urinary excretion of MDH in rats after a treatment period of 14 days in renal tolerability model. In kind it is functional, Urine.
The species named for data set [14] is Mus musculus. The experiment in a line: Inhibition of mineralization in the calvaria assay of mouse. The data set is classed as functional. Put shortly:
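In vitro mineralization assay in mouse calvaria cultures. The read-out is calcium incorporation into the calvaria.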

For data set [15], the species on record is Rattus norvegicus. The experiment in a line: Compound was tested for increased urinary excretion of MDH in rats after a treatment period of 14 days in renal tolerability model. In kind it is functional, Urine.
The species entered for data set [16] is Rattus norvegicus. As to the kind of experiment: Effective dose for increased cancellous bone hydroxy proline in young intact rats after a treatment period of 10 days. In kind it is functional. The note with it: 240 h.
The species named for data set [17] is Rattus norvegicus. As to the kind of experiment: Effective dose for increased radiographic bone density in young intact rats after a treatment period of 10 days. The data set is classed as functional. The note with it: 240 h.
Data set [18] is filed under the species Rattus norvegicus. As to the kind of experiment: Compound was tested for increased mucosal permeability of perfused ileal loop in rats after a treatment period of 2 hr in intestinal tolerability model. In kind it is functional.
Data set [19] is filed under the species Rattus norvegicus. As to the kind of experiment: Effective dose for increased cancellous bone calcium in young intact rats after a treatment period of 10 days. The note with it: 240 h. The data set is classed as functional.
For data set [20], the species on record is Rattus norvegicus. As to the kind of experiment: Effective dose for increased cancellous bone area in young intact rats after a treatment period of 10 days. In kind it is functional. The note with it: 240 h.

In the case of `Cc1cnc(NC(P(=O)(O)O)P(=O)(O)O)s1`, the IC50 in the data set filed under Mus musculus [1] stood at 15 µM; in the data set filed under Mus musculus [3], 40 nM. Moreover, the Ratio in data set [2] was 375. The Therapeutic ratio in data set [4] is on record as 4.5. The ED50 in the data set on Rattus norvegicus [5] was 1.5 µg/kg.

In the case of `CN(CCCc1ccccc1)CCC(O)(P(=O)(O)O)P(=O)(O)O`, the IC50 in the data set filed under Mus musculus [1] came to 4 µM; in the data set listed under Mus musculus [3], 50 nM. The Ratio in [2] is 80. Moreover, the Therapeutic ratio in data set [4] amounted to 120. For the same compound, in the data set on Rattus norvegicus [5], the ED50 was 1 µg/kg.

Regarding `CN(CCc1ccccc1)CCC(O)(P(=O)(O)O)P(=O)(O)O`, the figures for the IC50 in the data set listed under Mus musculus [1] and in the data set filed under Mus musculus [3] were 30 µM and 20 nM, respectively. Moreover, the Ratio in [2] turned out to be 1500. In [4], the Therapeutic ratio was determined as 19. Moreover, the ED50 in the data set on Rattus norvegicus [5] was 1.4 µg/kg.

With `NCCCC(O)(P(=O)(O)O)P(=O)(O)O` [ALENDRONIC ACID], the IC50 worked out at 20 µM in the data set listed under Mus musculus [1] and 50 nM in the data set listed under Mus musculus [3]. The selectivity ratio in [6] worked out at 6.6. Further, the Ratio in data set [2] turned out to be 400. In addition, the ED50 in the data set with Rattus norvegicus [5] was 8 µg/kg.

In the case of `NCCC(O)(P(=O)(O)O)P(=O)(O)O` [PAMIDRONIC ACID], the 50% effective dose (ED50) is 0.21 mg/kg in the data set listed under Rattus norvegicus [7]; 0.39 mg/kg in the data set filed under Rattus norvegicus [10]; 7.1 µg/kg in the data set filed under Rattus norvegicus [11]; 0.0227 mg/kg in the data set filed under Rattus norvegicus [12]; 61 µg/kg in the data set on Rattus norvegicus [5]. For the same compound, in [6], the selectivity ratio is 1.2. The NOL in the data set filed under Rattus norvegicus [8] is 10 mM; in the data set listed under Rattus norvegicus [13], 0.1 mg/kg. For the same compound, the Ratio in data set [2] turned out to be 500. Besides, the IC50 is 200 nM in the data set filed under Mus musculus [3] and 100 µM in the data set filed under Mus musculus [14]. In the data set filed under Rattus norvegicus [9], the ED100 turned out to be 11 mg/kg.

`CN(CCCOc1ccccc1)CCC(O)(P(=O)(O)O)P(=O)(O)O`: the IC50 was 9 µM in the data set filed under Mus musculus [1] and 40 nM in the data set listed under Mus musculus [3]. Besides, the Ratio in data set [2] was determined as 225. The Therapeutic ratio in data set [4] amounted to 84. Also, the ED50 in the data set on Rattus norvegicus [5] was 0.5 µg/kg.

For `O.O=P(O)(O)C(O)(Cn1ccnc1)P(=O)(O)O` [ZOLEDRONIC ACID], the NOL in the data set filed under Rattus norvegicus [15] is more than 1000 µg/kg; in the data set filed under Rattus norvegicus [18] it was 10 mM. The ED50 is 1.1 µg/kg in the data set listed under Rattus norvegicus [16], 1.7 µg/kg in the data set listed under Rattus norvegicus [17], 0.17 µg/kg in the data set listed under Rattus norvegicus [19] and 0.071 µg/kg in the data set listed under Rattus norvegicus [20]. The Ratio in data set [2] came out at 15000. The IC50 in the data set listed under Mus musculus [3] was 2 nM; in the data set listed under Mus musculus [14], 30 µM. In addition, the ED100 in the data set listed under Rattus norvegicus [9] was 38 mg/kg.

With `CC(CC(O)(P(=O)(O)O)P(=O)(O)O)N(C)C` (stereo unspecified), the ED50 in the data set with Rattus norvegicus [5] was 18 µg/kg.

On to `O=P(O)(O)C(Nc1ncc(-c2ccccc2)s1)P(=O)(O)O`, for which the ED50 in the data set with Rattus norvegicus [5] was more than 1000 µg/kg.

On to `O=P(O)(O)C(O)(CCNCCCCc1ccccc1)P(=O)(O)O`, for which the ED50 in the data set on Rattus norvegicus [5] was 1 µg/kg.

For the compound `O=P(O)(O)C(N1CCCC1)P(=O)(O)O`, the ED50 in the data set with Rattus norvegicus [5] is more than 2000 µg/kg.

For the compound `CN(CCOc1ccc(Cl)cc1)CCC(O)(P(=O)(O)O)P(=O)(O)O`, the ED50 in the data set on Rattus norvegicus [5] is 1.7 µg/kg.

On to `O=P(O)(O)C(O)(Cn1cccn1)P(=O)(O)O`, for which the ED50 with Rattus norvegicus [5] was more than 300 µg/kg.

Turning to `O=P(O)(O)C(Cc1nccs1)P(=O)(O)O`, in the data set on Rattus norvegicus [5], the ED50 is 200 µg/kg.

For the compound `O=P(O)(O)C(O)(CCN1CCCC1)P(=O)(O)O`, the ED50 in the data set on Rattus norvegicus [5] was 10 µg/kg.

`O=P(O)(O)C(O)(Cn1cncn1)P(=O)(O)O`: the 50% effective dose (ED50) in the data set on Rattus norvegicus [5] is 600 µg/kg.
